Values after ≈ are worked out from the molar mass of the structure shown.
Key:
[1] = tested on: Klebsiella pneumoniae; test: Inhibition of KPC-2 in Klebsiella pneumoniae assessed as meropenem antibacterial activity at 4 ug/ml after 16 to 20 hrs by CLSI-based microbroth dilution method (Rvb >= […] ug/ml)
[2] = Inhibition of bacterial VIM-2 using nitrocefin as substrate preincubated for 15 mins followed by susbtrate addition and measured after 10 mins by spectrophotometric method; design: species or system Bacteria
In short: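 Purified β-lactamase inhibition. IC50 values are the average of duplicates unless otherwise indicated.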

[3] = molecular target: Beta-lactamase VIM-2 (Pseudomonas aeruginosa) (UniProt Q9K2N0); test: Inhibition of VIM-2 in Pseudomonas aeruginosa assessed as meropenem antibacterial activity at 4 ug/ml after 16 to 20 hrs by CLSI-based microbroth dilution method (Rvb >= […] ug/ml)
[4] = Inhibition of bacterial AmpC using nitrocefin as substrate preincubated for 15 mins followed by susbtrate addition and measured after 10 mins by spectrophotometric method; design: species or system Bacteria
[5] = Inhibition of bacterial OXA-48 using nitrocefin as substrate preincubated for 15 mins followed by susbtrate addition and measured after 10 mins by spectrophotometric method; design: species or system Bacteria
[6] = tested on: Klebsiella pneumoniae; test: Inhibition of VIM-4 in Klebsiella pneumoniae assessed as meropenem antibacterial activity at 4 ug/ml after 16 to 20 hrs by CLSI-based microbroth dilution method (Rvb >= […] ug/ml)
[7] = Inhibition of bacterial KPC-2 using imipenem as substrate preincubated for 15 mins followed by susbtrate addition and measured after 10 mins by spectrophotometric method; design: species or system Bacteria
[8] = tested on: Klebsiella pneumoniae; test: Inhibition of OXA-48 in Klebsiella pneumoniae assessed as meropenem antibacterial activity at 4 ug/ml after 16 to 20 hrs by CLSI-based microbroth dilution method (Rvb >= […] ug/ml)
[9] = tested on: Pseudomonas aeruginosa; test: Inhibition of VIM in Pseudomonas aeruginosa CDC-0457 assessed as cefepime antibacterial activity at 8 ug/ml after 16 to 20 hrs by CLSI-based microbroth dilution method
[10] = tested on: Klebsiella pneumoniae; test: Inhibition of VIM-27/CTX-M-15/SHV-11/OXA-1 in Klebsiella pneumoniae CDC-0040 assessed as cefepime antibacterial activity at 8 ug/ml after 16 to 20 hrs by CLSI-based microbroth dilution method
[11] = tested on: Klebsiella pneumoniae; test: Inhibition of KPC-2/SHV12/TEM-1 in Klebsiella pneumoniae CDC-0361 assessed as cefepime antibacterial activity at 8 ug/ml after 16 to 20 hrs by CLSI-based microbroth dilution method (reference value: […] ug/ml)
[12] = tested on: Klebsiella pneumoniae; test: Inhibition of VIM-27/CTX-M-15/SHV-11/OXA-1 in Klebsiella pneumoniae CDC-0040 assessed as meropenem antibacterial activity at 4 ug/ml after 16 to 20 hrs by CLSI-based microbroth dilution method
[13] = tested on: Klebsiella pneumoniae ATCC BAA-1705; test: Inhibition of KPC-2 in Klebsiella pneumoniae ATCC BAA 1705 assessed as meropenem antibacterial activity at 4 ug/ml after 16 to 20 hrs by CLSI-based microbroth dilution method (reference value: […] ug/ml)
[14] = tested on: Escherichia coli; test: Inhibition of NDM in Escherichia coli CDC-0452 assessed as piperacillin antibacterial activity at 16 ug/ml after 16 to 20 hrs by CLSI-based microbroth dilution method (Rvb > […] ug/ml)
[15] = tested on: Klebsiella pneumoniae; test: Inhibition of VIM-27/CTX-M-15/SHV-11/OXA-1 in Klebsiella pneumoniae CDC-0040 assessed as piperacillin antibacterial activity at 16 ug/ml after 16 to 20 hrs by CLSI-based microbroth dilution method
[16] = tested on: Escherichia coli; test: Inhibition of NDM-1/CMY-6/OXA-1 in Escherichia coli CDC-0055 assessed as meropenem antibacterial activity at 4 ug/ml after 16 to 20 hrs by CLSI-based microbroth dilution method (reference value: […] ug/ml)
[17] = tested on: Escherichia coli; test: Inhibition of NDM in Escherichia coli CDC-0452 assessed as cefepime antibacterial activity after 16 to 20 hrs by CLSI-based microbroth dilution method (reference value: […] ug/ml)
[18] = tested on: Klebsiella pneumoniae; test: Inhibition of OXA-232/OXA-9/TEM-1A/CTX-M-15/OXA-1 in Klebsiella pneumoniae CDC-0066 assessed as cefepime antibacterial activity at 8 ug/ml after 16 to 20 hrs by CLSI-based microbroth dilution method (Rvb > […] ug/ml)
[19] = tested on: Klebsiella pneumoniae; test: Inhibition of OXA-232/OXA-9/TEM-1A/CTX-M-15/OXA-1 in Klebsiella pneumoniae CDC-0066 assessed as piperacillin antibacterial activity at 16 ug/ml after 16 to 20 hrs by CLSI-based microbroth dilution method (Rvb > […] ug/ml)
[20] = tested on: Escherichia coli; test: Inhibition of NDM-1/CMY-6/OXA-1 in Escherichia coli CDC-0055 assessed as cefepime antibacterial activity at 8 ug/ml after 16 to 20 hrs by CLSI-based microbroth dilution method
In short: (§1)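 MDR β-lactamase-producing Gram-negative clinical isolates. […] MIC was reported as the inhibitor concentration that restores the partner's antibacterial activity.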

[21] = tested on: Klebsiella pneumoniae; test: Inhibition of KPC-2/SHV12/TEM-1 in Klebsiella pneumoniae CDC-0361 assessed as piperacillin antibacterial activity at 16 ug/ml after 16 to 20 hrs by CLSI-based microbroth dilution method (Rvb > […] ug/ml)
[22] = tested on: Klebsiella pneumoniae ATCC BAA-1705; test: Inhibition of KPC-2 in Klebsiella pneumoniae ATCC BAA 1705 assessed as cefepime antibacterial activity at 8 ug/ml after 16 to 20 hrs by CLSI-based microbroth dilution method; in short: as §1
[23] = tested on: Escherichia coli; test: Inhibition of NDM in Escherichia coli CDC-0452 assessed as meropenem antibacterial activity at 4 ug/ml after 16 to 20 hrs by CLSI-based microbroth dilution method (reference value: […] ug/ml)
[24] = tested on: Klebsiella pneumoniae ATCC BAA-1705; test: Inhibition of KPC-2 in Klebsiella pneumoniae ATCC BAA 1705 assessed as piperacillin antibacterial activity at 16 ug/ml after 16 to 20 hrs by CLSI-based microbroth dilution method (Rvb > […] ug/ml)
[25] = tested on: Pseudomonas aeruginosa; test: Inhibition of KPC-2/PDC-42 in Pseudomonas aeruginosa CDC-0356 assessed as meropenem antibacterial activity at 4 ug/ml after 16 to 20 hrs by CLSI-based microbroth dilution method (reference value: […] ug/ml)
[26] = tested on: Escherichia coli; test: Inhibition of NDM-1/CMY-6/OXA-1 in Escherichia coli CDC-0055 assessed as piperacillin antibacterial activity at 16 ug/ml after 16 to 20 hrs by CLSI-based microbroth dilution method; in short: as §1
[27] = tested on: Pseudomonas aeruginosa; test: Inhibition of KPC-2/PDC-42 in Pseudomonas aeruginosa CDC-0356 assessed as cefepime antibacterial activity at 8 ug/ml after 16 to 20 hrs by CLSI-based microbroth dilution method (Rvb > […] ug/ml)
[28] = tested on: Pseudomonas aeruginosa; test: Inhibition of VIM in Pseudomonas aeruginosa CDC-0457 assessed as meropenem antibacterial activity at 4 ug/ml after 16 to 20 hrs by CLSI-based microbroth dilution method
[29] = tested on: Klebsiella pneumoniae; test: Inhibition of KPC-2/SHV12/TEM-1 in Klebsiella pneumoniae CDC-0361 assessed as meropenem antibacterial activity at 4 ug/ml after 16 to 20 hrs by CLSI-based microbroth dilution method (reference value: […] ug/ml)
[30] = tested on: Pseudomonas aeruginosa; test: Inhibition of VIM in Pseudomonas aeruginosa CDC-0457 assessed as piperacillin antibacterial activity at 16 ug/ml after 16 to 20 hrs by CLSI-based microbroth dilution method
[31] = tested on: Klebsiella pneumoniae; test: Inhibition of OXA-232/OXA-9/TEM-1A/CTX-M-15/OXA-1 in Klebsiella pneumoniae CDC-0066 assessed as meropenem antibacterial activity at 4 ug/ml after 16 to 20 hrs by CLSI-based microbroth dilution method (reference value: […] ug/ml)
[32] = tested on: Pseudomonas aeruginosa; test: Inhibition of KPC-2/PDC-42 in Pseudomonas aeruginosa CDC-0356 assessed as piperacillin antibacterial activity at 16 ug/ml after 16 to 20 hrs by CLSI-based microbroth dilution method (Rvb > […] ug/ml)

O=C(O)CN[C@H]1CC[C@H](CC(=O)N[C@H]2Cc3cccc(C(=O)O)c3OB2O)CC1
MIC [1]: 4 µg/mL (≈ 9.9 µM) | IC50 [2]: 2400 nM | MIC [3]: 16 µg/mL (≈ 39.6 µM) | IC50 [4]: 6 nM | IC50 [5]: 3140 nM | MIC [6]: 32 µg/mL (≈ 79.2 µM) | IC50 [7]: 19 nM | MIC [8]: 8 µg/mL (≈ 19.8 µM)

N=C(N)NCCN[C@H]1CC[C@H](CC(=O)N[C@H]2Cc3cccc(C(=O)O)c3OB2O)CC1
MIC [1]: 1 µg/mL (≈ 2.32 µM) | IC50 [2]: 86 nM | MIC [3]: 0.5 µg/mL (≈ 1.16 µM) | IC50 [4]: 6 nM | IC50 [5]: 1590 nM | MIC [6]: 0.06 µg/mL (≈ 0.139 µM) | IC50 [7]: 27 nM | MIC [8]: 2 µg/mL (≈ 4.64 µM)

NCc1ccc(CC(=O)N[C@H]2Cc3cccc(C(=O)O)c3OB2O)cc1
MIC [1]: 0.5 µg/mL (≈ 1.41 µM) | MIC [9]: 8 µg/mL (≈ 22.6 µM) | MIC [10]: > 16 µg/mL | IC50 [2]: 270 nM | MIC [3]: 8 µg/mL (≈ 22.6 µM) | IC50 [4]: 12 nM | MIC [11]: 0.0079 µg/mL (≈ 0.0223 µM) | MIC [12]: > 16 µg/mL | MIC [13]: 0.0079 µg/mL (≈ 0.0223 µM) | MIC [14]: 8 µg/mL (≈ 22.6 µM) | MIC [15]: > 16 µg/mL | MIC [16]: 1 µg/mL (≈ 2.82 µM) | MIC [17]: 2 µg/mL (≈ 5.65 µM) | IC50 [5]: 1800 nM | MIC [18]: 4 µg/mL (≈ 11.3 µM) | MIC [19]: > 16 µg/mL | MIC [20]: 4 µg/mL (≈ 11.3 µM) | MIC [21]: 0.5 µg/mL (≈ 1.41 µM) | MIC [22]: 0.06 µg/mL (≈ 0.169 µM) | MIC [6]: 4 µg/mL (≈ 11.3 µM) | MIC [23]: 2 µg/mL (≈ 5.65 µM) | MIC [24]: 2 µg/mL (≈ 5.65 µM) | MIC [25]: 1 µg/mL (≈ 2.82 µM) | MIC [26]: 16 µg/mL (≈ 45.2 µM) | MIC [27]: 2 µg/mL (≈ 5.65 µM) | MIC [28]: > 16 µg/mL | IC50 [7]: 40 nM | MIC [29]: 0.0079 µg/mL (≈ 0.0223 µM) | MIC [8]: 1 µg/mL (≈ 2.82 µM) | MIC [30]: > 16 µg/mL | MIC [31]: 4 µg/mL (≈ 11.3 µM) | MIC [32]: 2 µg/mL (≈ 5.65 µM)

NCCCN[C@H]1CC[C@H](CC(=O)N[C@H]2Cc3cccc(C(=O)O)c3OB2O)CC1
MIC [1]: 0.5 µg/mL (≈ 1.24 µM) | IC50 [2]: 82 nM | MIC [3]: 0.25 µg/mL (≈ 0.62 µM) | IC50 [4]: 5 nM | IC50 [5]: 664 nM | MIC [6]: 4 µg/mL (≈ 9.92 µM) | IC50 [7]: 70 nM | MIC [8]: 8 µg/mL (≈ 19.8 µM)

Source: ChEMBL document CHEMBL4354828, “Discovery of Taniborbactam (VNRX-5133): A Broad-Spectrum Serine- and Metallo-β-lactamase Inhibitor for Carbapenem-Resistant Bacterial Infections” (J Med Chem, 2020)
